Rows were chosen to be rich in hits. Some 4.5% of all compounds tested hit in one or more screens of this group.
p97 inhibitor = inhibitors of human p97 ATPase | P55072 | recombinant p97 ATPase, Kinase-Glo ATP luminescence, 3 h | inhibition, % at 8 µM | 220,000 tested, 0.42% active | AID 1481; in the data active = inhibition above about 15%
Target sequence (P55072 whole entry, looked up): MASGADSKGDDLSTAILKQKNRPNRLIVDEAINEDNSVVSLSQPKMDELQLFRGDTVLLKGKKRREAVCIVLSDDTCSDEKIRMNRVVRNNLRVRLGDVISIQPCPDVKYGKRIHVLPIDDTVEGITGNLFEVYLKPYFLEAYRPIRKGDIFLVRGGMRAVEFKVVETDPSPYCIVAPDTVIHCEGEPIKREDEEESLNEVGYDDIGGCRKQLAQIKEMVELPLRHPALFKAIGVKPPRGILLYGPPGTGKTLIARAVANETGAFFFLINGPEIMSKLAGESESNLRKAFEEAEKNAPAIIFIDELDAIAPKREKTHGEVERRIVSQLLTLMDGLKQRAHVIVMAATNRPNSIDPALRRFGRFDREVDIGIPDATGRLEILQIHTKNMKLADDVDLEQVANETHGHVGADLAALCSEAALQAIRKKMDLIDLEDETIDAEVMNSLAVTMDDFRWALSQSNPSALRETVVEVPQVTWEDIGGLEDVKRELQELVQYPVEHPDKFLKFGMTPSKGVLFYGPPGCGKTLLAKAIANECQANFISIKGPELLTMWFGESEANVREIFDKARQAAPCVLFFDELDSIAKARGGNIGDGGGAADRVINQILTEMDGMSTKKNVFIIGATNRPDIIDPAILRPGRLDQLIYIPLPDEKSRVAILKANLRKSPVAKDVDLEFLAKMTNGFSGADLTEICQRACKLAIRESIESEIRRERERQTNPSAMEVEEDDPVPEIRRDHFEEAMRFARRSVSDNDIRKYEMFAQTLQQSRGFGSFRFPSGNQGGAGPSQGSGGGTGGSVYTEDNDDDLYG
UPR XBP1 act = activators of adaptive arm of unfolded protein response (XBP1). activation, % at 20 µM. 330,000 tested, 0.33% active. CHO-XBP1 luciferase reporter, IRE1-XBP1 UPR activation, luminescence; percent of tunicamycin response, DMSO as zero;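 active = versus positive control, 20 µM dose yields 30% or more activation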
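Assay system: CHO-XBP1 luciferase reporter cells; Schedule: 6 h treatment, 37 °C; Detection: glow luminescence from Steady-Glo reagent; Benchmarks: high control tunicamycin 10 µg/mL final, low control DMSO vehicle only.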
NS3 helicase inh = HCV NS3 helicase inhibition | inhibition, % at 10.9 µM | 290,000 tested, 0.56% active | NS3 helicase DNA unwinding, Cy5 molecular beacon fluorescence | AID 1800;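 active = inhibition above the mean of all tested compounds plus 3 SD, set per campaign, cut at about 35% in these data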
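test system = hepatitis C virus NS3 helicase domain fragment enzyme | reagent = annealed dual-labelled DNA beacon duplex, ATP-started | times = 1 h at 25 °C | detection = Cy5 fluorescence, 0 and 60 min reads | read-out basis = percent inhibition from t60/t0 fluorescence ratio | control set = DMSO and thioflavine S | replication = one well per compound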
CHOP UPR activ = apoptotic UPR (CHOP) activation | activation, % at 10 µM | 330,000 tested, 0.34% active | CHO-CHOP luciferase reporter, luminescence; percent of tunicamycin response over DMSO baseline;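 active = at 10 µM dose, activation of 40% or more, normalized to positive control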
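Dosing – one dose, 10 µM in 0.5% DMSO · System – CHO-CHOP cells, stable luciferase reporter of PERK-eIF2a-CHOP signalling · Input – 500 cells/well · Control set – tunicamycin 10 µg/mL final as positive, DMSO-only wells as negative · Timing – 6 h compound treatment, 37 °C · Measure – % activation vs tunicamycin · Technique – luminescence read with Steady-Glo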
PfM18AAP inh = blocks P. falciparum M18 aspartyl aminopeptidase; AID 1822; inhibition, % at 7.35 µM; 290,000 tested, 1.2% active; recombinant PfM18AAP, H-Glu-NHMec fluorogenic cleavage;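 active = inhibition above the campaign mean inhibition over all tested compounds plus 3 SD, cut at about 28% in these data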
CHOP inh = CHOP inhibition in unfolded protein response | CHO-K1 CHOP-promoter luciferase, tunicamycin-induced, 15-18 h | inhibition, % at 10 µM | 220,000 tested, 3.8% active;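 active = compounds that reduced the stress-induced luciferase reporter signal by more than about 70% of percent inhibition, limit read from the data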
CHOP inh conf = confirmation of CHOP induction inhibitors | inhibition, % at 10 µM | 2,100 tested, 45% active | shares compounds with CHOP inh | CHO-CHOP promoter luciferase reporter, tunicamycin-induced, luminescence;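 active = mean of three repeat readings of reporter signal inhibition above a set limit, cut at about 70% in these data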
A number is an active result; i = inactive; nt = no result given.

SMILES	p97 inhibitor	UPR XBP1 act	NS3 helicase inh	CHOP UPR activ	PfM18AAP inh	CHOP inh	CHOP inh conf
C=CCOC(=O)C1=C(C)Nc2ncnn2C1c1cc(Br)ccc1F (centres undefined)	i	i	i	i	i	i	nt
Cc1ccc(S(=O)(=O)NC(CCC(N)=O)C(=O)NCc2ccc3c(c2)OCO3)c(C)c1 (centres undefined)	nt	i	nt	i	nt	nt	nt
CCCCCCCCCS(=O)(=O)N/N=C/c1cccc([N+](=O)[O-])c1	i	i	i	i	i	99	97
O=c1c(Cl)c(Cl)cnn1Cc1ccccc1Cl	i	nt	i	nt	i	111.3	i
Cc1cccc(/C=C/c2nc3ccccc3c(=O)[nH]2)c1	i	i	i	i	i	102.4	120.8
COc1ccccc1NS(=O)(=O)c1cccc(NC(=O)c2ccc3ccccc3n2)c1	i	i	i	i	i	i	nt
CCOC(=O)c1c(C)[nH]c(O)c1C=Nc1ccc(Cl)cc1	i	i	i	i	i	103	110
CCN(C(=O)C1CC1)C1CCS(=O)(=O)C1 (centres undefined)	nt	i	nt	i	nt	nt	nt
C=CCSc1n[nH]c(-c2ccc(OCCC)cc2)n1	i	i	i	i	i	i	nt
O=C(N/N=C/c1cccs1)c1cccc(NC(=O)c2ccc(Cl)cc2)c1	i	i	i	i	i	104	118
COc1ccccc1C(=O)NNC(=S)NC(=O)c1cccs1	nt	i	i	i	i	nt	nt
COc1ccc(Nc2c3c(nc4ccc(C)cc24)CCC3)cc1	nt	i	i	i	i	nt	nt
CN1CCN(c2ccc(-c3ccc4ccccc4n3)cc2)CC1	i	nt	i	nt	i	102	120
CN(CC(=O)Nc1ccccc1Sc1ccccc1)C1CCCCC1	i	i	i	i	i	i	nt
CCc1ccc(OCC(=O)NC(NC(=S)Nc2ccc(C)cc2C)C(Cl)(Cl)Cl)cc1 (centres undefined)	i	i	i	i	i	108	113
CC(OC(=O)c1nccnc1N)C(=O)Nc1ccc(S(=O)(=O)N2CCCC2)cc1 (centres undefined)	nt	i	nt	i	nt	nt	nt
Clc1ccc(CN2CCCCCC2)cc1	nt	i	i	i	i	nt	nt
COc1ccc(C(C(=O)NC(C)(C)C)N(CCC(C)C)C(=O)CCC(=O)Nc2cc(C)on2)cc1 (centres undefined)	nt	i	i	i	i	nt	nt
COc1ccc(OC)c(CN2CCN(C(=O)CCC(=O)c3cccs3)CC2)c1	nt	i	nt	i	nt	nt	nt
COc1ccc(C2CC(=O)Oc3cc(OC)c(OC)c(OC)c32)cc1 (centres undefined)	nt	i	nt	i	nt	nt	nt
NC(=O)c1ccccc1NC(=O)Nc1cccc2ccccc12	i	i	i	i	i	i	nt
CCOC(=O)c1c(C)[nH]c(C(=O)COC(=O)c2[nH]c(C)c(C(C)=O)c2C)c1C	i	i	i	i	i	97.2	82.7
COc1cc(C(=O)OCC(=O)Nc2nnc(-c3ccccc3)o2)cc(OC)c1OC	nt	i	nt	i	nt	nt	nt
C=CCSc1n[nH]c(-c2ccc(OCCCC)cc2)n1	i	i	i	i	i	106.2	97.3
CCOC(=O)c1c(C)[nH]c(C(=O)COC(=O)C2CC(=O)N(Cc3ccccc3)C2)c1C (centres undefined)	i	i	i	i	i	101.4	i
SMILES	p97 inhibitor	UPR XBP1 act	NS3 helicase inh	CHOP UPR activ	PfM18AAP inh	CHOP inh	CHOP inh conf
COc1cc(Cl)ccc1OCc1cc(C(=O)N(C)CCc2cnn(C)c2)no1	nt	i	i	i	i	nt	nt
O=[N+]([O-])/C=C\c1ccc(N2CCCC2)c(F)c1	i	nt	i	nt	i	109	i
Cc1ccc(CNC(=O)c2cc3c(=O)n(C)c4ccccc4c3n2C)o1	i	i	i	i	i	i	nt
COc1ccc(/C=C(/NC(=O)c2ccco2)C(=O)Nc2ccc(C(=O)O)cc2)cc1	nt	i	i	i	i	nt	nt
O=C(Cn1ncc(Cl)c(Cl)c1=O)N1CCN(Cc2ccccc2)CC1	i	nt	i	nt	i	107.2	i
CC(C)C[C@H](NC(=O)c1[nH]cnc1C(=O)Nc1ccccc1)C(=O)OC(C)(C)C	nt	i	nt	i	nt	106	112
COc1ccc2sc3c(=O)[nH]c4ccccc4c3c2c1	i	i	i	i	i	97	i
Cc1oc2ccc(NS(=O)(=O)c3ccc(C(C)(C)C)cc3)cc2c1C(=O)Nc1ccccc1	i	i	i	i	i	107.0	i
Cc1nc(S/C(=C\c2ccc(OCc3ccccc3Cl)cc2)C(=O)O)n[nH]1	i	i	i	i	i	i	nt
COc1ccc(OCc2cccc(C(=O)Nn3cc([N+](=O)[O-])cn3)c2)cc1	i	i	i	i	i	98.0	123.0
O=c1c(Cl)c(Cl)cnn1Cc1nnc(-c2ccc(Cl)cc2)o1	i	nt	i	nt	i	107.5	i
CCCOC(=O)c1ccc(Oc2c(-c3ccc(OCC)cc3O)n[nH]c2C)cc1	i	i	i	i	i	113.5	118.5
Cc1nc2ccccn2c1C(=O)N=Nc1c(O)n(CCC(C)C)c2ccccc12	i	i	i	i	i	101	105
COc1ccc(NC(=O)c2ccccc2F)cc1Cl	i	i	i	i	i	i	nt
Cc1ccc(Cl)c(NC(=O)COC(=O)c2nn(C)c(=O)c3ccccc23)c1Cl	nt	i	nt	i	nt	nt	nt
CCN(CC)CCN1C(=O)C(=O)/C(=C(/O)c2ccc(S(=O)(=O)N3CCOCC3)cc2)C1c1ccccc1 (centres undefined)	nt	i	i	i	i	nt	nt
Cc1ccc(C(=O)NNC(=O)CSc2nnc3c(n2)[nH]c2ccc(C)cc23)cc1	i	i	i	i	i	104.2	i
Cc1ccc(N=C2SC(C(=O)Nc3ccc(OC(F)(F)F)cc3)C(N)=C2C(=O)Nc2c(C)cc(C)cc2C)cc1 (centres undefined)	i	nt	i	nt	i	105.1	83.5
CC(=O)c1ccc(S(=O)(=O)N2CCC(NC(=O)Nc3cccc(F)c3)CC2)cc1	i	i	i	i	i	i	nt
Cn1cc(S(=O)(=O)NC2CCCCC2)c(=O)n(C)c1=O	nt	i	nt	i	nt	nt	nt
Cc1ccc(NC(=O)O/N=C/c2c(C)nn(C(C)(C)C)c2C)cc1Cl	i	i	i	i	i	99.2	120.4
CCOC(=O)c1oc2ccc(/C=N/O)c(Cl)c2c1C	i	i	i	i	i	104.0	i
O=C(O)/C(=C/c1ccco1)NC(=O)c1ccccc1	i	i	i	i	i	i	nt
OCCN1CCN(c2nc(-c3ccccc3)c3cc(Br)ccc3n2)CC1	nt	i	i	i	i	nt	nt
C#CCSc1nncn1C(=O)/C=C/c1ccccc1	i	i	i	i	i	105.0	i
CCn1cc(CN(C)C(=O)/C=C/c2ccc([N+](=O)[O-])cc2)c(C)n1	i	i	i	i	i	96.3	i
Cc1ccc(SCCC(=O)NNC(=O)c2ccccc2F)cc1	nt	i	nt	i	nt	nt	nt

Source: PubChem BioAssay
